Data as given in PMC2913304 (Pharmaceutical research, 2008).
Where two headings read alike, the source gives them in different places. Values belong to the molecule of their own block, whether it stands above or below them. Non-standard residues stand in square brackets, D forms with d. Residues, ends and D or L forms follow the SMILES beside them. Sar = CNCC(=O)O

Assays:
SKPT cells [1] = conditions: cited from earlier work
SKPT cells [2] = test: Effect of potential inhibitors on apical uptake of carnosine; type: in vitro ADME, rat; conditions: 15-min uptake, apical pH 6.0; for reduction of apical uptake of carnosine: inhibitor 1 and 2 mM
Method in brief: (§1)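 Measured 15-min uptake at 37°C of [3H]substrate (with [14C]mannitol correction) from the apical or basolateral side, co-incubated with or without test compounds (PEPT2 and PHT1 substrates, unlabelled substrate, a cephalosporin). Apical buffer was pH 6.0 and basolateral pH 7.4. Test compounds were 1 mM for basolateral uptake. Results were compared with control by ANOVA and Dunnett's test. n=3–6.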

SKPT cells [3] = test: Effect of potential inhibitors on basolateral uptake of carnosine; type: in vitro ADME, rat; conditions: inhibitor 1 mM; 15-min uptake, basolateral pH 7.4
Method in brief: as §1

[4] = system: rat choroid plexus primary cell cultures; conditions: cited from earlier work
SKPT cells [5] = test: Substrate stability studies in SKPT compartments; type: in vitro ADME, rat
Method in brief: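 10 µM [3H]substrate applied apically or basolaterally (apical pH 6.0, basolateral pH 7.4) for 5–300 min at 37°C. Donor and receiver media were collected. Cells were washed, sonicated in water, extracted with an equal volume of acetonitrile, and centrifuged at 14,000 g for 10 min at 4°C. Reversed-phase C18 HPLC used isocratic 0.1 M NaH2PO4/0.075% heptafluorobutyric acid at 1 ml/min. Stability was taken from recovery and histidine appearance. n=3.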

SKPT cells [6] = test: Carnosine intracellular accumulation; type: in vitro ADME, rat
Method in brief: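 Rat kidney proximal tubule cells (SV40-transformed) grown on collagen-coated filter inserts and used 4 days after seeding, with no antibiotics for the final 24 h and monolayer resistance checked. Cells were preincubated 10 min at 37°C with apical pH 6.0 and basolateral pH 7.4 buffer. 10 µM [3H]substrate plus [14C]mannitol was added to one side, 37°C timed incubations. Cells washed with ice-cold buffer, solubilised (NaOH/SDS), counted. Values normalised to protein and mannitol-corrected. Concentration ratio used intracellular volume from 3-O-methyl-D-glucose uptake (1–10 mM, 300 min, phloridzin). n=3–5.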

PEPT2 [7] = molecular target: T1, PEPT2 (Rattus norvegicus, UniProt Q63424); conditions: read-out: Km, PEPT2-mediated uptake; rat neonatal astrocytes; cited from earlier work
T1 sequence (Q63424 1-729): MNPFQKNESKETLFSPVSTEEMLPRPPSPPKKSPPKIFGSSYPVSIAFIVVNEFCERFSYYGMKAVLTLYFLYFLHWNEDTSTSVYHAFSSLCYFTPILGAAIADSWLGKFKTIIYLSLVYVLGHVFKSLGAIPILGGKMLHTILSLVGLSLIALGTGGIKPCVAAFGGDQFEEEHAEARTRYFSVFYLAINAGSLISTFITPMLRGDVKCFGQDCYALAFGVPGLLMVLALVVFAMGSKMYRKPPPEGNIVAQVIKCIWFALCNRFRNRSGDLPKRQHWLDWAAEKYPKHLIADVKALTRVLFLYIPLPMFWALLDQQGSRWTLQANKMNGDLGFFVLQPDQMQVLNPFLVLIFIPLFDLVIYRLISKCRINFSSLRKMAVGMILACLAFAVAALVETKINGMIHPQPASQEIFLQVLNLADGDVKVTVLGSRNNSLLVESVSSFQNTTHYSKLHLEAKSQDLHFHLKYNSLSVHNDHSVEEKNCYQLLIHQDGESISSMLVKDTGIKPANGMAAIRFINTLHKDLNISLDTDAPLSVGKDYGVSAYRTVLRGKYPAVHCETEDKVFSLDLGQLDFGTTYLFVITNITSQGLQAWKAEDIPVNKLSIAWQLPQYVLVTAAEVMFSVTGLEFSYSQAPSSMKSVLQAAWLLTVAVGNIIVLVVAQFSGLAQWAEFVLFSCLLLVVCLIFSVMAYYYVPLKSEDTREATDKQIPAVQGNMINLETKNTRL

basolateral transporter = test: Concentration-dependent basolateral uptake of carnosine; type: in vitro ADME, rat
PEPT2 [8] = molecular target: T1, PEPT2; conditions: read-out: Km, PEPT2-mediated uptake; rat choroid plexus whole tissue; cited from earlier work
[9] = pKa and fractional ionization of carnosine; type: physicochemical
PEPT2 [10] = molecular target: T1, PEPT2; test: Concentration-dependent apical uptake of carnosine; type: in vitro ADME; conditions: 1–500 µM carnosine, 15-min uptake, pH 6.0
SKPT cells [11] = test: Efflux studies after 2 hr apical preloading of SKPT monolayers; type: in vitro ADME, rat
Method in brief: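 Monolayers loaded apically with 10 µM [3H]substrate and [14C]mannitol for 2 h at 37°C, then washed four times with ice-cold buffer. Substrate-free buffer was added to both sides (apical pH 6.0, basolateral pH 7.4) at 37°C. Apical (100 µl) and basolateral (300 µl) samples were taken at set times and replaced. Radioactivity is expressed as percent of cell content after loading. n=3–5.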

SKPT cells [12] = test: Proton; type: in vitro ADME, rat; conditions: 15-min uptake, 10 µM, donor pH 5.5 to 7.4, basolateral pH 7.4
Method in brief: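 The donor-side pH was varied from 5.5 to 7.4 while the opposite side was held at pH 7.4 (apical uptake) or pH 6.0 (basolateral uptake). Uptake of 10 µM [3H]substrate was measured over 15 min at 37°C. Values were compared with pH 7.4 by ANOVA and Dunnett's test. n=3–6.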

SKPT cells [13] = test: Cellular compartment model: influx and efflux clearances of carnosine; type: in vitro ADME, rat
Method in brief: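 A three-compartment (apical, cellular, basolateral) mass-balance model gave influx and efflux clearances (µl/min/mg protein). Transepithelial clearances came from 10 µM donor flux experiments. Each influx clearance equals the transcellular clearance divided by the steady-state fraction effluxed to the opposite compartment. These fractions came from efflux studies after 2 h apical loading.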

[14] = Carnosine transepithelial transport across SKPT cell monolayers; type: in vitro ADME, rat; conditions: rat, basolateral-to-apical transcellular flux relative to apical-to-basolateral flux, 10 µM carnosine
Method in brief: (§2)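 Filter-grown SKPT monolayers with apical pH 6.0 (MES/Tris) and basolateral pH 7.4 (HEPES/Tris) buffers at 37°C. 10 µM [3H]substrate with [14C]mannitol was placed in the apical or basolateral donor side. Receiver aliquots were taken over time for scintillation counting. Paracellular flux was corrected with mannitol, and clearances were obtained from flux relative to the 10 µM donor concentration. n=3–5.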

SKPT cells [15] = test: as above; type: in vitro ADME, rat; conditions: 10 µM in donor compartment, slope of transport vs time
Method in brief: as §2

[16] = substrate: NCCC(=O)N[C@@H](Cc1cnc[nH]1)C(=O)O; test: Concentration-dependent apical uptake of carnosine; type: in vitro ADME, rat; conditions: other: 1–500 µM carnosine, 15-min uptake, pH 6.0, 37.0 °C
[17] = at 60 min, after 2 hr apical preloading with 10 µM
[18] = single exponential fit of efflux-time profile

Molecule: CN(CC(=O)O)C(=O)CN [GlySar, glycylsarcosine] (H-Gly-[Sar]-OH)
apical uptake relative to basolateral uptake (SKPT cells [1]; ref 37): about 5 × | apical uptake relative to basolateral uptake (SKPT cells [1]; ref 38): about 3.5 × | apical-to-basolateral transepithelial flux higher than reverse flux (SKPT cells [1]; ref 38): 28% | reduction of apical uptake of carnosine (SKPT cells [2]): 90% | reduction of basolateral uptake of carnosine (SKPT cells [3]): 90–99%

stability in donor compartment (SKPT cells [5]; apical or basolateral donor side, up to 300 min of incubation): remained intact | intact in intracellular compartment at 60 min (SKPT cells [5]; intracellular compartment, 60 min): about 87% | intact in intracellular compartment at 300 min (SKPT cells [5]; intracellular compartment, 300 min): 81% | intact in intracellular compartment, first 15 min (SKPT cells [5]; intracellular compartment, first 15 min of incubation): > 94% | time over which uptake was linear, apical surface (SKPT cells [6]; 10 µM carnosine): 60 min | time over which uptake was linear, basolateral surface (SKPT cells [6]; 10 µM carnosine): 30 min | basolateral uptake plateau value (SKPT cells [6]; 10 µM carnosine introduced from basolateral compartment): 15 pmol/mg protein | apical uptake plateau value (SKPT cells [6]; 10 µM carnosine, at 180–300 min): approximately 220 pmol/mg protein | intracellular to extracellular concentration ratio, basolateral introduction (SKPT cells [6]; 10 µM extracellular): 0.8 | intracellular to extracellular concentration ratio, apical introduction (SKPT cells [6]; 10 µM extracellular, intracellular volume 2.0 µl/mg protein): 11 | ionized (NH3+) at pH 5.5 ([9]; pH 5.5): 95% | ionized (NH3+) at pH 6.5 ([9]; pH 6.5): 65% | ionized (NH3+) at pH 7.4 ([9]; pH 7.4): 15–20% | Vmax, apical membrane uptake (PEPT2 [10]): 659±27 pmol/mg/15min | cell-to-apical efflux relative to cell-to-basolateral efflux (SKPT cells [11]; SKPT cells): about 10 times | carnosine effluxed from cell to apical compartment (SKPT cells [11]; [17]): about 40% | carnosine effluxed from cell to basolateral compartment (SKPT cells [11]; [17]): about 4% | fefflux.A (fraction effluxed to apical compartment at steady state) (SKPT cells [11]; single exponential fit): 0.66 | fefflux.B (fraction effluxed to basolateral compartment at steady state) (SKPT cells [11]; single exponential fit): 0.047 | carnosine effluxed from cellular to apical compartment at steady state (SKPT cells [11]; [18]): 66% | carnosine effluxed to basolateral compartment at steady state (SKPT cells [11]; [18]): 4.7% | pH of maximal apical uptake (SKPT cells [12]): 6.5 | CLBC/CLCA ratio (SKPT cells [13]): 0.8 | CLBC/CLCB ratio (SKPT cells [13]): 32 | CLCB/CLAC ratio (SKPT cells [13]): 0.004 | efflux ratio at 10 µM [14]: ~2 | A-to-B transepithelial rate (SKPT cells [15]): 1.99 pmol/min/mg protein | B-to-A transepithelial rate (SKPT cells [15]): 3.74 pmol/min/mg protein
Molecule: NCCC(=O)N[C@@H](Cc1cnc[nH]1)C(=O)O [carnosine, β-alanyl-L-histidine]
apical efflux relative to basolateral efflux [4]: about 4 times | intracellular to extracellular concentration ratio [4]: approximately 135 | Km (PEPT2 [7]): 43 µM | Vmax, basolateral membrane uptake (basolateral transporter; 1–500 µM carnosine, 15-min uptake, pH 7.4): 27.4±1.3 pmol/mg/15min | lower affinity of basolateral transporter compared to apical transporter (basolateral transporter; Km comparison): 2 fold | lower capacity of basolateral transporter compared to apical transporter (basolateral transporter; Vmax comparison): 24 fold | Km (PEPT2 [8]): 39 µM | reduction of apical uptake of carnosine (SKPT cells [2]): 96% | reduction of basolateral uptake of carnosine (SKPT cells [3]): 90–99%

Molecule: CC1=C(C(=O)O)N2C(=O)[C@@H](NC(=O)[C@H](N)c3ccc(O)cc3)[C@H]2SC1 [cefadroxil]
reduction of basolateral uptake of carnosine (SKPT cells [3]): 90–99%

Molecule: N[C@@H](Cc1c[nH]cn1)C(=O)O [histidine, L-histidine]
effect on apical uptake of carnosine (SKPT cells [2]; inhibitor 1, 2 and 5 mM): unaffected | effect on basolateral uptake of carnosine (SKPT cells [3]): unaffected

B1: PEPT2 (Rattus norvegicus) (protein)
chain: T1 sequence (Q63424 1-729)
Km [16]: 49 ± 8 µM
